Test results as given in publication PMC6697428 (SLAS discovery : advancing life sciences R & D, 2018).
Read-outs that look alike come from different tables or passages of the source.

Legend:
[1] = tested on: murine bone marrow derived dendritic cells; type: cell-based, mouse; settings: 5 μM compound in presence of IFN-α, compared to IFN-α alone
[2] = tested on: ISRE-bla THP-1 cells; assay: ISRE-bla THP-1 FRET reporter assay for prolonged IFN-α induced ISRE activation; type: cell-based, human
[3] = tested on: STAT1 phosphorylation in THP-1 cells; assay: Immunoblot of STAT1 phosphorylation after IFN-α; type: cell-based, human; settings: 1 μM compound pre-treatment 12 h, then IFN-α
[4] = tested on: ISG15 in THP-1 cells; assay: Immunoblot of IFN-α induced ISG15 protein expression; type: cell-based, human; settings: 24 h
[5] = tested on: human THP-1 cells; assay: q-PCR of ISG15 and ISG56 gene expression in THP-1 cells; type: cell-based; settings: 1 μM compound, 1000 U/mL IFN-α, 8 h, compared to vehicle
[6] = tested on: THP-1 cells; assay: MTT cell viability assay; type: cell-based, human; settings: for relative viability (MTT): 5 μM compound, overnight, relative to vehicle control (0.5% DMSO)
Outline: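 THP-1 cells in 96-well plates were exposed to test compound at 5 μM for 18 h. MTT (0.5 mg/ml in assay media) was then added for 4–6 h. Cells were lysed overnight in 15% w/v SDS with 0.12% v/v 12N HCl. Absorbance was read at 570 nm against a 650 nm reference and expressed relative to vehicle (0.5% DMSO) wells.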

Structure (SMILES)	mRNA expression of Isg56, Isg15, Ifi2712a, Irf7, Ifi16 [1]	mRNA expression of Isg56, Isg15, Ifi2712a, Irf7, Ifi16 ([1]; listed as KX2–391)	FRET ratio in the absence of exogenous interferon ([2]; no IFN-α, even at higher concentrations of the compounds)	EC50 ([2]; read-out: relative EC50 (ISRE activity), with 100 U/mL IFN, 16 h) [µM]	level of p-STAT1 after 30 minutes ([3]; 30 minutes)	level of p-STAT1 at 6 h post stimulation ([3]; 6 h)	levels of IFN-α induced ISG15 protein ([4]; 1 μM compound with IFN-α)	amounts of ISG15 protein without IFN-α ([4]; compound alone)	increase in gene expression for both ISG15 and ISG56 [5] [fold]	relative viability (MTT) [6]	% relative viability, dose response cytotoxicity ([6]; absence of IFN-α, dose response starting with 50 μM) [%]	relative viability (MTT) ([6]; 5 µM)	relative viability (MTT) ([6]; listed as Belinostat, 5 µM)
O=C(Cc1ccc(-c2ccc(OCCN3CCOCC3)cc2)cn1)NCc1ccccc1 [Compound 24, KX2–391]	significantly increased	increased	no increase	1.64	elevated	minimal residual effect	increased	did not increase	~2	without significant toxicity	> 75		
O=C(/C=C/c1cccc(S(=O)(=O)Nc2ccccc2)c1)NO [Compound 26, belinostat]												toxic	relatively toxic
